Assay results: ChEMBL document CHEMBL3112565, “Identification of small molecule sphingomyelin synthase inhibitors” (Eur J Med Chem, 2014)
pEC50, pIC50: −log10 of the molar value. Blank lines part the entries; values can stand above or below the compound they belong to. Activity calls are given as the source filed them. No cut-off for these calls is given here.

Tests used:
[1] = Inhibition of sphingomyelin synthase (unknown origin); design: species or system Homo sapiens
[2] = biological target: T1, Phosphatidylcholine:ceramide cholinephosphotransferase 2 (Homo sapiens, UniProt Q8NHU3); test: Inhibition of SMS2 (unknown origin) expressed in H5 insect cells using C6-NBD-Cer as substrate at 100 uM after 1 hr
T1 sequence (Q8NHU3 whole entry): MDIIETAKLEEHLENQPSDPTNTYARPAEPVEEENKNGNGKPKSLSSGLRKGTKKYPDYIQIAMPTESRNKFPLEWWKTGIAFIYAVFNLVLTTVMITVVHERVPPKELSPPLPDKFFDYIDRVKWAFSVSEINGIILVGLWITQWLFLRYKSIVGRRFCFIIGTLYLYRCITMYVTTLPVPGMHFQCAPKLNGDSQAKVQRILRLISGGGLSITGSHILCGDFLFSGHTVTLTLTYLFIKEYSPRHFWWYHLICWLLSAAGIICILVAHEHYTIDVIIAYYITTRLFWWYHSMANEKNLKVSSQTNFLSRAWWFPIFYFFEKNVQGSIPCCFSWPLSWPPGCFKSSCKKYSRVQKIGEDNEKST
How it was run: (§1)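 SMS2 came from homogenate of H5 insect cells overexpressing it, prepared at 50 mg pellet/mL in 0.25 M sucrose, 50 mM Tris-HCl pH 7.4, 1 mM EDTA and spun at 12,000 rpm for 10 min. The enzyme (2 µg total protein) was preincubated with inhibitor for 30 min at 37 °C in 10 mM HEPES pH 7.4, 3 mM MnCl2, 0.3% BSA. Reaction was started with 1.01 mM C6-NBD-Cer plus DMPC in DMSO and run 1 h at 37 °C. Product was quantified by HPLC as for SMS.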

[3] = biological target: T1, Phosphatidylcholine:ceramide cholinephosphotransferase 2; test: Inhibition of SMS2 (unknown origin) expressed in H5 insect cells using C6-NBD-Cer as substrate after 1 hr; how it was run: as §1
[4] = biological target: Sphingomyelin synthase (Mus musculus); test: Inhibition of SMS in ICR mouse liver homogenate using C6-NBD-Cer as substrate after 2 hrs
[5] = Inhibition of sphingomyelin synthase in ICR mouse liver homogenates using C6-NBD-Cer as substrate after 2 hrs; assay type: tissue-based
How it was run: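 Enzyme was the 12,000 rpm supernatant of ICR mouse liver homogenized at 300 mg/mL in 0.25 M sucrose, 50 mM Tris-HCl pH 7.4, 1 mM EDTA; 2 µg protein per assay. Preincubated with inhibitor 30 min at 37 °C in 10 mM HEPES pH 7.4, 3 mM MnCl2, 0.3% BSA. C6-NBD-ceramide and DMPC were then added and the reaction ran 2 h at 37 °C before ethanol quench. C6-NBD-SM was measured by C18 HPLC with fluorescence detection (ex 475/em 525 nm). IC50 from five inhibitor concentrations, triplicate, log[inhibitor] vs response fit.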

[6] = Inhibition of sphingomyelin synthase (unknown origin) by cell based assay; settings: Homo sapiens
[7] = Half life in saline solution at 24 degC; assay type: ADME
[8] = Cytotoxicity against human HuH7 cells assessed as cell viability after 17 hrs by MTT assay; assay type: cell-based, Huh-7
How it was run: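 Huh-7 cells exposed to a range of concentrations for 17 h, then viability read by MTT. CC50 is the concentration giving 50% inhibition relative to vehicle (0.25% DMSO). Quintuplicate samples; mean of at least two independent tests.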

Mus musculus [9] = test: Inhibition of sphingomyelin synthase in ICR mouse assessed as decrease of sphingomyelin level in plasma at 6 mg/kg, ip after 2 hrs; assay type: functional, organism-based; design: dose 6 mg/kg
How it was run: (§2)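 Female ICR mice (about 25 g), n=5 per group, received 150 µg (6 mg/kg) in 15 µL DMSO plus 185 µL PBS pH 7.4, given i.v. or i.p.; controls got vehicle i.v. Blood was taken from the eye after 2 h and frozen in liquid nitrogen. Plasma ceramide and sphingomyelin were measured by mass spectrometry. Groups compared by Student's t-test.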

Mus musculus [10] = test: Inhibition of sphingomyelin synthase in ICR mouse assessed as decrease of sphingomyelin level in plasma at 6 mg/kg, iv after 2 hrs; assay type: functional, organism-based; design: dose 6 mg/kg; how it was run: as §2
Mus musculus [11] = test: Inhibition of sphingomyelin synthase in ICR mouse assessed as increase of ceramide level in plasma at 6 mg/kg, ip after 2 hrs; assay type: functional, organism-based; design: dose 6 mg/kg; how it was run: as §2
Mus musculus [12] = test: Inhibition of sphingomyelin synthase in ICR mouse assessed as increase of ceramide level in plasma at 6 mg/kg, iv after 2 hrs; assay type: functional, organism-based; design: dose 6 mg/kg; how it was run: as §2

pIC50 [1]: < 3.30
SMILES: O=C(C(c1ccccc1)c1ccccc1)N1CCN(CC(O)COc2cccc3ncccc23)CC1 (centres undefined)

IC50 [2]: Not Active
SMILES: c1ccc(COc2ccccc2CNc2ccccc2)cc1

pIC50 [3]: 4.68
SMILES: Cc1ccc(NC(C#N)c2ccccc2OCc2ccccc2)cc1 (centres undefined)

IC50 [2]: Not Active
SMILES: N#CC(Nc1ccccc1)c1ccccc1 (centres undefined)

IC50 [2]: Not Active
SMILES: N#CC(Nc1ccccc1)c1ccc(OCc2ccccc2)cc1 (centres undefined)

pIC50 [4]: 4.12
SMILES: N#CC1c2ccccc2OC(c2ccccc2O)N1c1ccccc1 (centres undefined)

pIC50 [3]: 4.56
SMILES: N#CC(Nc1ccccc1[N+](=O)[O-])c1ccccc1OCc1ccccc1 (centres undefined)

pIC50 [3]: 4.46
SMILES: N#CC(Nc1cccnc1)c1ccccc1OCc1ccccc1 (centres undefined)

pIC50 [5]: 3.40
pIC50 [3]: 3.65
pEC50 [6]: 4.05
pIC50 [1]: 3.43
SMILES: S=C(S)OC1CC2CC1C1CCCC21 (centres undefined)

pIC50 [3]: 4.17
SMILES: Cc1ccccc1NC(C#N)c1ccccc1OCc1ccccc1 (centres undefined)

pIC50 [3]: 4.61
SMILES: N#CC(Nc1ccc(O)cc1)c1ccccc1OCc1ccccc1 (centres undefined)

pIC50 [3]: 4.32
SMILES: COc1ccc(NC(C#N)c2ccccc2OCc2ccccc2)cc1 (centres undefined)

IC50 [2]: Not Active
SMILES: c1ccc(COc2ccccc2C(Nc2ccccc2)c2nnn[nH]2)cc1 (centres undefined)

half-life [7]: 19.5 min
SMILES: S=C(OC1CC2CC1C1CCCC21)[S][K] (centres undefined)

pIC50 [5]: 3.71
pIC50 [3]: 4.09
SMILES: N#CC(Nc1ccc(C(N)=O)cc1)c1ccccc1OCc1ccccc1 (centres undefined)

pIC50 [5]: 4.03
pIC50 [3]: 4.65
SMILES: N#CC(Nc1ccc(Cl)cc1)c1ccccc1OCc1ccccc1 (centres undefined)

IC50 [2]: Not Active
SMILES: COc1cccc(NC(C#N)c2ccccc2OCc2ccccc2)c1 (centres undefined)

pIC50 [3]: 4.72
SMILES: N#CC(Nc1ccccc1O)c1ccccc1OCc1ccccc1 (centres undefined)

pIC50 [3]: 4.50
SMILES: Cc1cccc(C)c1NC(C#N)c1ccccc1OCc1ccccc1 (centres undefined)

pIC50 [3]: 4.29
SMILES: N#CC(Nc1ccccc1)c1cccc(OCc2ccccc2)c1 (centres undefined)

pIC50 [5]: 4.04
pIC50 [3]: 4.80
SMILES: N#CC(Nc1ccccc1Cl)c1ccccc1OCc1ccccc1 (centres undefined)

pIC50 [3]: 3.87
SMILES: NC(=O)C(Nc1ccccc1)c1ccccc1OCc1ccccc1 (centres undefined)

pIC50 [5]: 4.61
pIC50 [3]: 4.87
SMILES: N#CC(Nc1ccccc1)c1ccccc1OCc1ccccc1 (centres undefined)
CC50 at 17 h [8]: 245 µM
inhibition (Mus musculus [9]): Active
inhibition (Mus musculus [10]): Active
inhibition (Mus musculus [11]): Active
inhibition (Mus musculus [12]): Active

pIC50 [3]: 4.69
SMILES: N#Cc1ccccc1NC(C#N)c1ccccc1OCc1ccccc1 (centres undefined)

pIC50 [5]: 4.45
pIC50 [3]: 4.91
SMILES: COc1ccccc1NC(C#N)c1ccccc1OCc1ccccc1 (centres undefined)

pIC50 [3]: 4.15
SMILES: N#CC(NCc1ccco1)c1ccccc1OCc1ccccc1 (centres undefined)
